Data taken from ChEMBL document CHEMBL4145607, “Tamarixetin Exhibits Anti-inflammatory Activity and Prevents Bacterial Sepsis by Increasing IL-10 Production” (J Nat Prod, 2018).
Calls of active or inactive are those of the source.

What was measured:
Mus musculus [1] = experiment: Antiseptic activity in Balb/c mouse model of Escherichia coli K1 infection-induced sepsis assessed as reduction in serum endotoxin level at 50 mg/kg, ip pretreated for 1 hr followed by Escherichia coli K1 infection measured after 12 hrs by chromogenic assay; format: functional, organism-based
Summary of the method: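 BALB/c mice dosed i.p. 1 h before i.p. E. coli K1 (1 × 10^6 CFU per mouse), sera taken at 12 h. Serum diluted 10-fold in endotoxin-free PBS, LAL chromogenic end-point assay; background subtracted, quantified against E. coli endotoxin standard, reported as EU·mL−1.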

Mus musculus [2] = experiment: Antiseptic activity in Balb/c mouse model of Escherichia coli K1 infection-induced sepsis assessed as reduction in bacterial count in lungs at 50 mg/kg, ip pretreated for 1 hr followed by Escherichia coli K1 infection measured after 12 hrs; format: functional, organism-based
Summary of the method: (§1)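 BALB/c mice dosed i.p. 1 h before i.p. E. coli K1 (1 × 10^6 CFU per mouse); killed at 12 h. Lungs and kidneys removed aseptically into 1 mL sterile PBS, homogenised on ice, diluted 1:1000 in PBS, 10 μL plated on LB agar, 24 h at 37 °C, colonies counted.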

BMDC = experiment: Inhibition of LPS-induced immune response in C57BL/6 mouse BMDC assessed as increase in IL10 secretion at 25 uM pretreated for 30 mins followed by LPS-challenge measured after 6 hrs by ELISA; format: functional, cell-based
Summary of the method: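 Bone marrow from 6-week-old female C57BL/6 mice, RBC-lysed, cultured in RPMI-1640/10% FBS with 10 ng·mL−1 rmGM-CSF, 37 °C, 5% CO2; medium refreshed days 3 and 5. DCs pretreated 30 min with compound, then LPS 50 ng·mL−1 for 6 h; supernatant IL-10 by sandwich ELISA; means ± SEM.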

Mus musculus [3] = experiment: Antiseptic activity in Balb/c mouse model of Escherichia coli K1 infection-induced sepsis assessed as reduction in bacterial count in kidneys at 50 mg/kg, ip pretreated for 1 hr followed by Escherichia coli K1 infection measured after 12 hrs; format: functional, organism-based; summary of the method: as §1
Mus musculus [4] = experiment: Antiseptic activity in Balb/c mouse model of Escherichia coli K1 infection-induced sepsis assessed as increase in survival rate at 1 mg/kg, ip pretreated for 1 hr followed by Escherichia coli K1 infection measured over 72 hrs relative to control; format: functional
Summary of the method: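 BALB/c mice dosed i.p. 1 h before i.p. E. coli K1 strain RS218 (O18:K1:H7) challenge, 1 × 10^7 CFU per mouse, diluted in LB broth; n = 10; survival monitored over 72 h.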

O=c1c(O)c(-c2ccc(O)c(O)c2)oc2cc(O)cc(O)c12
inactive: Activity (Mus musculus [1]) | Activity (Mus musculus [2]) | inhibition (BMDC) | Activity (Mus musculus [3]) | Activity (Mus musculus [4])
